Values after ≈ are worked out from the molar mass of the structure shown. Active and inactive are the calls of the source. The rule behind the calls is not given here.
Tests used:
[1] = target: T1, G-protein coupled bile acid receptor 1 (Homo sapiens, UniProt Q8TDU6); experiment: Agonist activity at human TGR5
T1 sequence (Q8TDU6 whole entry): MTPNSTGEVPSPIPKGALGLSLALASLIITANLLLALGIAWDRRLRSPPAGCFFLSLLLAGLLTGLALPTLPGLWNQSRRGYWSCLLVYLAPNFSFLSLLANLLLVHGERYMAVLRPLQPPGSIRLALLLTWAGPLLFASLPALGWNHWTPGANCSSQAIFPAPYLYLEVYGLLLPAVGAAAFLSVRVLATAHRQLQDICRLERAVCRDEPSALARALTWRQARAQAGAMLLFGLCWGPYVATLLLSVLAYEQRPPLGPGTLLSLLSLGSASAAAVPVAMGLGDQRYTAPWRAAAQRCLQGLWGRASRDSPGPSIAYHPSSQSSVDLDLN

[2] = target: T1, G-protein coupled bile acid receptor 1; experiment: Agonist activity at human TGR5 relative to control; details: read-out: Efficacy
[3] = target: T2, G-protein coupled bile acid receptor 1 (Mus musculus, UniProt Q80SS6); experiment: Agonist activity at mouse TGR5
T2 sequence (Q80SS6 whole entry): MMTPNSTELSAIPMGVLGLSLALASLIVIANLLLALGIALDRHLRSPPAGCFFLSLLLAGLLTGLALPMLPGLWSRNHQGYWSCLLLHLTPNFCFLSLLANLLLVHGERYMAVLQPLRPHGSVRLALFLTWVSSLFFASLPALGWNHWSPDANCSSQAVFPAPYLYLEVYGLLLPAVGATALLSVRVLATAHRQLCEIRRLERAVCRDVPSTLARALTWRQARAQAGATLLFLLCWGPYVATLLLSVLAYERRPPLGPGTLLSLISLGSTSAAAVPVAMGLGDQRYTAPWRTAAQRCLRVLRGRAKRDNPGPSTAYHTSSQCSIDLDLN

Bile acid receptor [4] = target: T3, Bile acid receptor (Homo sapiens, UniProt Q96RI1); experiment: Agonist activity at recombinant human GST-tagged FXR ligand binding domain (193 to 472 residues) expressed in baculovirus infected insect cells assessed as induction of interaction with biotin labelled SRC-1 after 1 hr by HTRF assay
T3 sequence (Q96RI1 whole entry): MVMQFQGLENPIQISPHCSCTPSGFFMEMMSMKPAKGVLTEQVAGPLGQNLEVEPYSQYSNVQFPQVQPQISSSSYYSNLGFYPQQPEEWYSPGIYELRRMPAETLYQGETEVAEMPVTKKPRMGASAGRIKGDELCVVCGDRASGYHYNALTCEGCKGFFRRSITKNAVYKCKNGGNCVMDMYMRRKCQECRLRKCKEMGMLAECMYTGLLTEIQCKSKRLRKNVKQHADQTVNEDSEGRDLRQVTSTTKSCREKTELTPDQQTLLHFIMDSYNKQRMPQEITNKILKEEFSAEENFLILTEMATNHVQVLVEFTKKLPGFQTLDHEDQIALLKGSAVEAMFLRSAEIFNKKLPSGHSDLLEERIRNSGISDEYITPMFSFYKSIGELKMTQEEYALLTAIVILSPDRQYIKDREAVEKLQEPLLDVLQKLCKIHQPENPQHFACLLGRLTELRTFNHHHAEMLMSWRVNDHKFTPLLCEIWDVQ

Rattus norvegicus [5] = experiment: In vivo agonist activity at FXR in po dosed Sprague-Dawley rat assessed as induction of SHP mRNA level in ileum administered as single dose measured 7 hrs post dose by qPCR analysis; type: functional, organism-based
[6] = Solubility of the compound in fasted state simulated intestinal fluid at pH 6.8; type: physicochemical
[7] = Oral bioavailability in rat at 10 mg/kg administered via gavage by LC-MS/MS analysis; type: ADME, organism-based; details: in vivo
How it was run: (§1)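 Rats were dosed IV as a solution in 75% PEG300:25% D5W, or orally as a suspension in 0.5% methylcellulose, 0.5% Tween80 and 99% water.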

[8] = Extraction ratio in human liver microsomes; type: ADME, microsome; details: read-out: ERH
Rattus norvegicus [9] = experiment: In vivo agonist activity at FXR in po dosed Sprague-Dawley rat assessed as induction of BSEP mRNA level in liver administered as single dose measured 7 hrs post dose by qPCR analysis
Rattus norvegicus [10] = experiment: In vivo agonist activity at FXR in Sprague-Dawley rat assessed as induction of SHP mRNA level in ileum at 0.3 mg/kg, po administered as single dose after 7 hrs post dose by qPCR analysis; type: functional, organism-based
Rattus norvegicus [11] = experiment: In vivo agonist activity at FXR in Sprague-Dawley rat assessed as induction of FGF15 mRNA level in ileum at 0.3 mg/kg, po administered as single dose after 7 hrs post dose by qPCR analysis; type: functional, organism-based
[12] = Cmax in rat at 10 mg/kg, po administered via gavage by LC-MS/MS analysis; type: ADME, organism-based; parameters: dose 10 mg/kg, route oral; details: in vivo; how it was run: as §1
[13] = Dissociation constant, pKa of compound; type: physicochemical
[14] = Volume of distribution at steady state in rat at 3 mg/kg, iv by LC-MS/MS analysis; type: ADME, organism-based; details: in vivo, read-out: Vdss; how it was run: as §1
[15] = Terminal half life in rat at 3 mg/kg, iv by LC-MS/MS analysis; type: ADME, organism-based; details: in vivo, read-out: beta t1/2 (converted); how it was run: as §1
Rattus norvegicus [16] = experiment: In vivo agonist activity at FXR in Sprague-Dawley rat assessed as induction of SHP mRNA level in liver at 1 mg/kg, po administered as single dose after 7 hrs post dose by qPCR analysis relative to control; type: functional
Bile acid receptor [17] = target: T3, Bile acid receptor; experiment: Agonist activity at human FXR expressed in HEK293T cells assessed as BSEP promoter driven cellular transcriptional activity after 24 hrs by luciferase reporter gene assay; type: cell-based, HEK-293T
Rattus norvegicus [18] = experiment: In vivo agonist activity at FXR in po dosed Sprague-Dawley rat assessed as induction of BSEP mRNA level in liver administered as single dose after 7 hrs post dose by qPCR analysis; type: functional, organism-based
[19] = AUC in rat at 10 mg/kg, po administered via gavage by LC-MS/MS analysis; type: ADME, organism-based; details: in vivo; how it was run: as §1
[20] = Clearance in rat at 3 mg/kg, iv by LC-MS/MS analysis; type: ADME, organism-based; details: in vivo; how it was run: as §1
[21] = Extraction ratio in rat liver microsomes; type: ADME, microsome; details: read-out: ERH
Rattus norvegicus [22] = experiment: In vivo agonist activity at FXR in po dosed Sprague-Dawley rat assessed as induction of SHP mRNA level in liver administered as single dose after 7 hrs post dose by qPCR analysis; type: functional, organism-based

SMILES | EC50 (Bile acid receptor [4]) [nM] | solubility [6] [µM] | bioavailability [7] [%] | hepatic extraction ratio [8] | Cmax [12] [nM] | pKa [13] | Vd [14] [L/kg] | half-life [15] [h] | EC50 (Bile acid receptor [17]) [nM] | AUC [19] [µM·h] | clearance [20] [mL/min/kg] | hepatic extraction ratio [21] | further results
CC[C@H]1[C@@H](O)[C@H]2[C@@H]3CC[C@H]([C@H](C)CCC(=O)NCCS(=O)(=O)O)C3(C)CC[C@@H]2[C@@]2(C)CC[C@@H](O)C[C@@H]12 (single isomer, unassigned) | – | – | – | – | – | – | – | – | – | – | – | – | EC50 [1]: 205 nM; Emax [2]: 102%; EC50 [3]: 906 nM
O=C(O)c1cc(F)c2nc(N3C4CCC3CC(OCc3c(-c5ccccc5C(F)(F)F)noc3C3CC3)C4)sc2c1 (stereo not given) | 0.46 | 510 (≈ 300 µg/mL) | 14 | 0.36 | 2110 | 4 | 0.6 | 1.8 | 0.54 | 3.64 | 11 | 0.19 | Activity (Rattus norvegicus [5]): Dose-dependent effect; Activity (Rattus norvegicus [9]): Dose-dependent effect; Activity (Rattus norvegicus [10]): Active; Activity (Rattus norvegicus [11]): Active; fold change (FC) (Rattus norvegicus [16]): 6; Activity (Rattus norvegicus [18]): Dose-dependent effect; Activity (Rattus norvegicus [22]): Dose-dependent effect
O=C(O)c1ccc2nc(N3CC[C@@H](OCc4c(-c5c(Cl)cccc5Cl)noc4C4CC4)C3)sc2c1 | 3060 | – | – | – | – | – | – | – | 9200 | – | – | – | –
COc1cc(C(=O)O)cc2sc(N3C4CCC3CC(OCc3c(-c5ccccc5OC(F)(F)F)noc3C3CC3)C4)nc12 (stereo not given) | 0.57 | 75 (≈ 46.2 µg/mL) | 9 | 0.64 | 1990 | 4.5 | 0.26 | 0.7 | 0.42 | 2.67 | 9 | 0.5 | –
CC[C@H]1[C@@H](O)[C@H]2[C@@H]3CC[C@H]([C@H](C)CCC(=O)NCC(=O)O)C3(C)CC[C@@H]2[C@@]2(C)CC[C@@H](O)C[C@@H]12 (single isomer, unassigned) | – | – | – | – | – | – | – | – | – | – | – | – | EC50 [1]: 315 nM; Emax [2]: 101%; EC50 [3]: 637 nM
CC[C@H]1[C@@H](O)[C@@H]2[C@H](CC[C@]3(C)[C@@H]([C@H](C)CCC(=O)O)CC[C@@H]23)[C@@]2(C)CC[C@@H](O)C[C@@H]12 [OBETICHOLIC ACID] | – | – | – | – | – | – | – | – | – | – | – | – | EC50 [3]: 5740 nM
O=C(O)c1ccc2nc(N3CCC(OCc4c(-c5ccccc5OC(F)(F)F)noc4C4CC4)CC3)sc2c1 | – | 70 (≈ 39.2 µg/mL) | 37 | – | 382 | – | 1.2 | 1 | – | 4.57 | 24 | – | –
O=C(O)c1ccc2nc(N3CCC(OCc4c(-c5c(F)cccc5F)noc4C4CC4)CC3)sc2c1 | – | 169 (≈ 86.5 µg/mL) | – | 0.27 | – | – | – | – | 88 | – | – | 0.52 | –
O=C(O)c1ccc2nc(N3CCC(OCc4c(-c5c(Cl)cccc5Cl)noc4C4CC4)CC3)sc2c1 | 8.3 | 61 (≈ 33.2 µg/mL) | 6 | 0.81 | 44 | – | 0.55 | 0.34 | 9.5 | 0.39 | 50 | 0.58 | –
O=C(O)c1ccc2nc(N3CCCC(OCc4c(-c5ccccc5OC(F)(F)F)noc4C4CC4)CC3)sc2c1 (stereo not given) | 4.2 | 126 (≈ 72.3 µg/mL) | – | 0.89 | – | – | – | – | 6.6 | – | – | 0.75 | –
Cc1cc(C(=O)O)cc2sc(N3C4CCC3CC(OCc3c(-c5ccccc5OC(F)(F)F)noc3C3CC3)C4)nc12 (stereo not given) | 0.49 | < 10 | 3 | < 0.21 | 86 | 5.5 | 0.84 | 1 | 0.82 | 0.832 | 14 | < 0.18 | –
O=C(O)c1ccc2nc(N3CC(OCc4c(-c5ccccc5OC(F)(F)F)noc4C4CC4)C3)sc2c1 | 1580 | – | – | – | – | – | – | – | 8400 | – | – | – | –
O=C(O)c1cc(F)c2nc(N3C4CCC3CC(OCc3c(-c5ccccc5OC(F)F)noc3C3CC3)C4)sc2c1 (stereo not given) | 0.27 | 750 (≈ 439 µg/mL) | 14 | 0.61 | 2120 | 4 | 0.7 | 3.7 | 0.8 | 3.45 | 11 | 0.4 | –
O=C(O)c1ccc2nc(N3C4CCC3CC(OCc3c(-c5ccccc5OC(F)(F)F)noc3C3CC3)C4)sc2c1 (stereo not given) | 0.54 | 110 (≈ 64.4 µg/mL) | 11 | < 0.2 | 173 | 5.1 | 1.1 | 1 | 0.69 | 1.92 | 17 | 0.51 | –
O=C(O)c1ccc2nc(N3CCC(OCc4c(-c5ccccc5C(F)(F)F)noc4C4CC4)CC3)sc2c1 | 66 | 131 (≈ 71.2 µg/mL) | – | 0.38 | – | – | – | – | 70 | – | – | 0.5 | –
